The inhibition is the drop in the measured response relative to a control, in per cent. As usually defined, the IC50 is the concentration needed to halve the response being measured. The low end stands for greater potency in that assay, the high end for weaker potency in that assay.

In assay [1] the target is DNA topoisomerase 2-alpha (Homo sapiens) (UniProt P11388). Put plainly: Inhibition of recombinant human topoisomerase 2alpha assessed as decrease in relaxation of supercoiled pBR322 DNA at 100 uM after 30 mins by agarose gel electrophoresis relative to control. Put shortly:
(§1)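 Recombinant human topo IIα (1 unit) with 100 ng supercoiled pBR322 in 10 mM Tris-HCl pH 7.9, 50 mM NaCl, 50 mM KCl, 5 mM MgCl2, 1 mM EDTA, 1 mM ATP, 15 µg/mL BSA, 30 min at 37 °C. Quenched with 7 mM EDTA. 0.8% agarose/TAE gel, 50 V, 1 h; EtBr stain; UV densitometry. Compounds came from 20 mM DMSO stocks. 20 µM was tested only when inhibition at 100 µM exceeded 30%. Etoposide was the positive control.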

For assay [2] the target is unchanged. Put plainly: Inhibition of recombinant human topoisomerase 2alpha assessed as decrease in relaxation of supercoiled pBR322 DNA at 20 uM after 30 mins by agarose gel electrophoresis relative to control. Put shortly:
as §1

In assay [3] the target is T1, DNA topoisomerase 1 (Homo sapiens) (UniProt P11387).
T1 sequence (whole entry): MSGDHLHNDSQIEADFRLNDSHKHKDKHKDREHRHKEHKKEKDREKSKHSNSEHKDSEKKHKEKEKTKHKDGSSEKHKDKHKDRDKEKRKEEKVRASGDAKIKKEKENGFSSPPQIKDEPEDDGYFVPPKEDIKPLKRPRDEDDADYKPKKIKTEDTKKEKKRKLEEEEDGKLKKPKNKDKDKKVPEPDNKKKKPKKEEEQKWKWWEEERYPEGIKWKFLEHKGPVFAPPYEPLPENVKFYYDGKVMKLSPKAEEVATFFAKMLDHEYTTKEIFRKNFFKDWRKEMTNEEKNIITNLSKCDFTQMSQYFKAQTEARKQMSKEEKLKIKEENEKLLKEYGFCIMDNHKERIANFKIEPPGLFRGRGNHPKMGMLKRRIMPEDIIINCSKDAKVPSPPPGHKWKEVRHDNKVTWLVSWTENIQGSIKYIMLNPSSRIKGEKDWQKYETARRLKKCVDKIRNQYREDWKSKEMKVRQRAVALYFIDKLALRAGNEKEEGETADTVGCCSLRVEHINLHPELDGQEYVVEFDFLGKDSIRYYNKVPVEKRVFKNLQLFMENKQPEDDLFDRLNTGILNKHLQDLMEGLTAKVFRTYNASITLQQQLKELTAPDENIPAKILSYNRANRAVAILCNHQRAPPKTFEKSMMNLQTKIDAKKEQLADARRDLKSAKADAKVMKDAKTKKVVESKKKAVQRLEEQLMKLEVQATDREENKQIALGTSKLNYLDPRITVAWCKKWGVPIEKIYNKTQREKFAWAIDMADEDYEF
Description: Inhibition of recombinant human topoisomerase 1 assessed as decrease in relaxation of supercoiled pBR322 DNA at 100 uM after 30 mins by agarose gel electrophoresis relative to control. Put shortly:
(§2)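 Supercoiled pBR322 (100 ng) with 1 unit recombinant human topo I in 10 mM Tris-HCl pH 7.9, 150 mM NaCl, 0.1% BSA, 0.1 mM spermidine, 5% glycerol, 30 min at 37 °C. Stopped with SDS/dye stop solution. Run on 0.8% agarose in TAE, 50 V, 1 h; EtBr-stained; bands quantitated under UV. Compounds came from 20 mM DMSO stocks. 20 µM was tested only when inhibition at 100 µM exceeded 30%. Camptothecin was the positive control.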

The next assay relates to HCT-15. Put plainly: Antiproliferative activity against human HCT15 cells after 72 hrs by CCK-8 assay. In kind it is functional, cell-based. The settings on record: HCT-15, 72 h. Put shortly:
(§3)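 Cells seeded at 2-4 x 10^4 per well and grown overnight in medium with 10% FBS (37 °C, 5% CO2). After 4 h FBS starvation, medium was replaced with medium containing graded compound concentrations for 72 h. CCK-8 was added for 4 h more, then absorbance read at 450 nm. IC50 came from a four-parameter logistic fit. Mean ± S.D. of three experiments, each in triplicate.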
In general terms: Tetrazolium dyes change colour on reduction, which living cells bring about.

In a further assay the test system is T47D. Description: Antiproliferative activity against human T47D cells after 72 hrs by CCK-8 assay. In kind it is functional, cell-based. Put shortly: as §3
The test system of assay [4] is HeLa. Description: Antiproliferative activity against human HeLa cells after 72 hrs by CCK-8 assay. In kind it is functional, cell-based. Put shortly: as §3
Assay [5] relates to HeLa. Description: Potency index, ratio of etoposide IC50 to compound IC50 for human HeLa cells. Format: functional.
For assay [6], the system named is HeLa. Description: Potency index, ratio of adriamycin IC50 to compound IC50 for human HeLa cells. Format: functional.
For assay [7], the target named is T1, DNA topoisomerase 1 (Homo sapiens). Put plainly: Inhibition of recombinant human topoisomerase 1 assessed as decrease in relaxation of supercoiled pBR322 DNA at 20 uM after 30 mins by agarose gel electrophoresis relative to control. Put shortly: as §2
For assay [8], the target named is DNA topoisomerase 2-alpha (Homo sapiens) (UniProt P11388). Description: Inhibition of recombinant human topoisomerase 2alpha assessed as decrease in relaxation of supercoiled pBR322 DNA at 100 uM after 30 mins by agarose gel electrophoresis relative to etoposide.
Sequence of DNA topoisomerase 2-alpha (Homo sapiens) (P11388 whole entry): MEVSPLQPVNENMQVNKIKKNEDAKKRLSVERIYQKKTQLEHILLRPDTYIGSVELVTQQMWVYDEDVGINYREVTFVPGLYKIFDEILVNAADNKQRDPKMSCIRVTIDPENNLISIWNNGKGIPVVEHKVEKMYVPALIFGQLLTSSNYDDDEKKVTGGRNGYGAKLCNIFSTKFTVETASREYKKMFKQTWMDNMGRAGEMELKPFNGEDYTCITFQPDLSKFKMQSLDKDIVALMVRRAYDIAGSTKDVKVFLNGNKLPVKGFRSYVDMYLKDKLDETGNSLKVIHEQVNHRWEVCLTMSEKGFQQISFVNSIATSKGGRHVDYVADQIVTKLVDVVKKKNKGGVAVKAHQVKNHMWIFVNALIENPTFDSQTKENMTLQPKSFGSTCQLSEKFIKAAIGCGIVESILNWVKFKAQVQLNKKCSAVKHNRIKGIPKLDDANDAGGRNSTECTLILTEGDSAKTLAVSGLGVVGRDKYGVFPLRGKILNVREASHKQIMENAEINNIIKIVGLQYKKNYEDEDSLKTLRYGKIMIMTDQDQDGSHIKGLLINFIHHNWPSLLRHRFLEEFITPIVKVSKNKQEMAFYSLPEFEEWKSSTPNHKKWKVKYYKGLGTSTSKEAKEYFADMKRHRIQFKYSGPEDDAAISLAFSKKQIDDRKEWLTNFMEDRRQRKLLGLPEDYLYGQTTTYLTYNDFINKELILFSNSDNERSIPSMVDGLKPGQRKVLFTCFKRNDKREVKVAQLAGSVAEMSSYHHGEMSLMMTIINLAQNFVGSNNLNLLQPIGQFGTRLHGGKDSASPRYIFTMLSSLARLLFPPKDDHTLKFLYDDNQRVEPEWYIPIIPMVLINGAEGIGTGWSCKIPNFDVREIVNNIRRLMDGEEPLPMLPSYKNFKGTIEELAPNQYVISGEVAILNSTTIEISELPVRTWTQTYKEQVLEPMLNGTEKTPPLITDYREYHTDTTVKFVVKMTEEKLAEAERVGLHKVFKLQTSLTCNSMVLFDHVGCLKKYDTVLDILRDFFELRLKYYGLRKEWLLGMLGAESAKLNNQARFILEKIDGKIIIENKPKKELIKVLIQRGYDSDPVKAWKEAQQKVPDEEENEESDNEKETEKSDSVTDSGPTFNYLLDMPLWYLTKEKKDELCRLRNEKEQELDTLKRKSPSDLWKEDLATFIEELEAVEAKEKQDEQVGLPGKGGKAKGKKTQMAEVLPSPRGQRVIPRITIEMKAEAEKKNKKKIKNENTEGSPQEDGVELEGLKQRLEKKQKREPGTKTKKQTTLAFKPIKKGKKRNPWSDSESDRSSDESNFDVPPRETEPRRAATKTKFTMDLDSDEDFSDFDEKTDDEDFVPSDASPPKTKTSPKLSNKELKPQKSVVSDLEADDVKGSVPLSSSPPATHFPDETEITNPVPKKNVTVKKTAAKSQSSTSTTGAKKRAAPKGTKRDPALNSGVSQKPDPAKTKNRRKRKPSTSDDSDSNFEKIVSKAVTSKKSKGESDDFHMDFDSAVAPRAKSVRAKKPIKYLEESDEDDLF
The target is the same in assay [9]. Put plainly: Inhibition of recombinant human topoisomerase 2alpha assessed as decrease in relaxation of supercoiled pBR322 DNA at 20 uM after 30 mins by agarose gel electrophoresis relative to etoposide.
Assay [10] has as its target T1, DNA topoisomerase 1 (Homo sapiens). Description: Inhibition of recombinant human topoisomerase 1 assessed as decrease in relaxation of supercoiled pBR322 DNA at 100 uM after 30 mins by agarose gel electrophoresis relative to camptothecin.
The target is the same in assay [11]. Put plainly: Inhibition of recombinant human topoisomerase 1 assessed as decrease in relaxation of supercoiled pBR322 DNA at 20 uM after 30 mins by agarose gel electrophoresis relative to camptothecin.
The target in assay [12] is DNA topoisomerase 2-alpha (Homo sapiens) (UniProt P11388). Description: Potency index, ratio of compound effect for recombinant human topoisomerase 2alpha to etoposide effect for recombinant human topoisomerase 2alpha at 20 uM.

The source made the active and inactive calls. The rule behind the calls is not given here.

In the case of `Oc1ccc(-c2cc(-c3cccc(Cl)c3)c3c(n2)-c2ccccc2OC3)cc1`, the inhibition in assay [1] amounted to 79.5%; in assay [2] it was 12.1%; in assay [3], 22.8%. For the same compound, the IC50 in the assay with HCT-15 worked out at 3410 nM; in the assay with T47D it was 1270 nM; in the assay with HeLa [4] it was 660 nM. Also, the “Ratio IC50” value came out at 15.2 with HeLa [5] and 2.6 in the assay on HeLa [6].
On to `Oc1cccc(-c2cc(-c3ccccc3Cl)nc3c2COc2ccccc2-3)c1`, for which the inhibition came out at 90.8% in [1], 57.3% in assay [2], 79.1% in assay [3] and 1.7% in assay [7]. For the same compound, the IC50 with HCT-15 was determined as 870 nM; in the assay on T47D, 700 nM; with HeLa [4] it was 2500 nM. The fold change (FC) in assay [8] worked out at 1.37; in assay [9], 1.61; in assay [10] it was 0.99; in assay [11], 0.05.
For `Oc1cccc(-c2cc(-c3cccc(Cl)c3)nc3c2COc2ccccc2-3)c1`, the results for the inhibition in assay [1], in [2] and in [3] were 84%, 63.7% and 30%, respectively. Moreover, the inhibition result in assay [7] is “inactive”. Further, the figures for the half-maximal inhibitory concentration (IC50) with HCT-15, in the assay with T47D and in the assay with HeLa [4] were 2130 nM, 720 nM and 680 nM, respectively. The fold change (FC) in [8] worked out at 1.26; in assay [9], 1.79; in assay [10], 0.36. Besides, the “fold change (FC)” value in assay [11] is “inactive”.
`Oc1ccc(-c2cc(-c3ccccc3Cl)nc3c2COc2ccccc2-3)cc1`: the inhibition in [1] was 82.7%; in assay [2], 74.5%. Besides, the inhibition entry in assay [3] is “inactive”. Besides, the IC50 worked out at 1740 nM in the assay on HCT-15, 750 nM in the assay on T47D and 2110 nM in the assay on HeLa [4]. In addition, the Ratio in assay [12] is 2. Besides, the fold change (FC) in assay [8] is 1.24; in assay [9], 2.1. Moreover, the “fold change (FC)” value in [10] is “inactive”.
Consider `Oc1ccc(-c2cc(-c3ccccc3Cl)c3c(n2)-c2ccccc2OC3)cc1`, for which the values for the inhibition in assay [1], in assay [2] and in assay [3] were 63.5%, 48.1% and 56.1%, respectively. The inhibition entry in assay [7] is “inactive”. Further, the IC50 was determined as 4720 nM with HCT-15, 940 nM in the assay with T47D and 680 nM in the assay on HeLa [4].
For the compound `Oc1ccc(-c2cc(-c3ccc(Cl)cc3)c3c(n2)-c2ccccc2OC3)cc1`, the inhibition in assay [1] turned out to be 100%; in assay [2], 19.9%; in assay [3], 38.5%; in assay [7], 1.7%. In addition, the results for the IC50 with HCT-15, in the assay on T47D and in the assay with HeLa [4] were 1850 nM, 1380 nM and 2080 nM, respectively.
Turning to `Oc1ccc(-c2cc(-c3cccc(Cl)c3)nc3c2oc2ccccc23)cc1`, the fold change (FC) in [8] was 1.01; in assay [9], 0.77; in assay [10], 1.56; in [11], 1.29.

Values taken from ChEMBL document CHEMBL4219120, “Synthesis and SAR study of new hydroxy and chloro-substituted 2,4-diphenyl 5H-chromeno[4,3-b]pyridines as selective topoisomerase IIα-targeting anticancer agents” (Bioorg Med Chem, 2018).
